ChEMBL document CHEMBL1782031, “Urea/thiourea derivatives of quinazolinone-lysine conjugates: synthesis and structure-activity relationships of a new series of antimicrobials” (2011)

What was measured:
Type in all cases: functional
Details in all cases: read-out: DIZ
Bacillus subtilis = assay: Antibacterial activity against Bacillus subtilis at 10 ug/disc after 24 hrs by disc diffusion method
Summary of the method: (§1)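 Disc diffusion assay. Discs were held at 4 °C for 2 h so the compounds could diffuse, then incubated at 28 °C. Inhibition zone diameters were measured in mm after 24 h. Each compound was tested in triplicate.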

Escherichia coli = assay: Antibacterial activity against Escherichia coli at 10 ug/disc after 24 hrs by disc diffusion method; summary of the method: as §1
Pseudomonas fluorescens = assay: Antibacterial activity against Pseudomonas fluorescens at 10 ug/disc after 24 hrs by disc diffusion method; summary of the method: as §1
[1] = Antibacterial activity against Xanthomonas campestris pvs. at 10 ug/disc after 24 hrs by disc diffusion method; summary of the method: as §1
Xanthomonas oryzae = assay: Antibacterial activity against Xanthomonas oryzae at 10 ug/disc after 24 hrs by disc diffusion method

Row | SMILES | zone of inhibition at 10 µg/disc (Bacillus subtilis) | zone of inhibition at 10 µg/disc (Escherichia coli) | zone of inhibition at 10 µg/disc (Pseudomonas fluorescens) | zone of inhibition at 10 µg/disc [1] | zone of inhibition at 10 µg/disc (Xanthomonas oryzae)
1 | Cc1cc(F)ccc1NC(=S)NCCCC[C@H](NC(=O)CCc1nc2ccccc2c(=O)[nH]1)C(=O)O | 34 mm | 33 mm | 35 mm | 34 mm | 35 mm
2 | COC(=O)[C@H](CCCCN)NC(=O)CCc1nc2ccccc2c(=O)[nH]1 | 6 mm | 8 mm | 10 mm | 9 mm | 10 mm
3 | COC(=O)[C@H](CCCCNC(=S)Nc1cccc(F)c1)NC(=O)CCc1nc2ccccc2c(=O)[nH]1 | 36 mm | 38 mm | 36 mm | 38 mm | 35 mm
4 | COC(=O)[C@H](CCCCNC(C)=O)NC(=O)CCCc1nc2ccccc2c(=O)[nH]1 | 8 mm | 9 mm | 7 mm | 6 mm | 8 mm
5 | COC(=O)[C@H](CCCCNC(=O)Nc1ccc(OC)cc1)NC(=O)CCCc1nc2ccccc2c(=O)[nH]1 | 20 mm | 21 mm | 22 mm | 24 mm | 25 mm
6 | COc1ccc(NC(=O)NCCCC[C@H](NC(=O)CCCc2nc3ccccc3c(=O)[nH]2)C(=O)O)cc1 | 22 mm | 24 mm | 23 mm | 25 mm | 26 mm
